Results published in ChEMBL document CHEMBL1124403, “Studies on semirigid tricyclic analogues of the nigrostriatal toxin 1-methyl-4-phenyl-1,2,3,6-tetrahydropyridine” (J Med Chem, 1989).

Tests used:
Mus musculus [1] = assay: (§1) Black mice were injected intraperitoneally with 100 uMol of test compound and Striatal levels of Dopamine in mice measured after 1 month; assay type: functional
Method in brief: (§2)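 Male C-57 black mice, 8–10 weeks old, 25–30 g, six per data point. Dosed ip at 100 μmol/kg in 50 μL normal saline every hour for 4 h; controls received saline only. Times counted from the last injection. Striata dissected and stored at −80 °C. Dopamine measured by HPLC with electrochemical detection after alumina extraction, with DHBA as internal standard; reported as ng/mg tissue.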

Mus musculus [2] = assay: Black mice were injected intraperitoneally with 100 uMol of test compound and Striatal levels of Dopamine in mice measured after 24 hours; assay type: functional; method in brief: as §2
Mus musculus [3] = assay: (§3) Black mice were injected intraperitoneally with 100 uMol /kg of test compound and Striatal levels of dopamine in mice measured after 4 hours; assay type: functional; method in brief: as §2
Mus musculus [4] = assay: Black mice were injected intraperitoneally with 100 uMol of test compound and Striatal levels of Dopamine in mice measured after 1 week; assay type: functional; method in brief: as §2
[5] = biological target: T1, Amine oxidase [flavin-containing] B (Bos taurus, UniProt P56560); assay: Binding affinity against Monoamine oxidase B
T1 sequence (P56560 whole entry): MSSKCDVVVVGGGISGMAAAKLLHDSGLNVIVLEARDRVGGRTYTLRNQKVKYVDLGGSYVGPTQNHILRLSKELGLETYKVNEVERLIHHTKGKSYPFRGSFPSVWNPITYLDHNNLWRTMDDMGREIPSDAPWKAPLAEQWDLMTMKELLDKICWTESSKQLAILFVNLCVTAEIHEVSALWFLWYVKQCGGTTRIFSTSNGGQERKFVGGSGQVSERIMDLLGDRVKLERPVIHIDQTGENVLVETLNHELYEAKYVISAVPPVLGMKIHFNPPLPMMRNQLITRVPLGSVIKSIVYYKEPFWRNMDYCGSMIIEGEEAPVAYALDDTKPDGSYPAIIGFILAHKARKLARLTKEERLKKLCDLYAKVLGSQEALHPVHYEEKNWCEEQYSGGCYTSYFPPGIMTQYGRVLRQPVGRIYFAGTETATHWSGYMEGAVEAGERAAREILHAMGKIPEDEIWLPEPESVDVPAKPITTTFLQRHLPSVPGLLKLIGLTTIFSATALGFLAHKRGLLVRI
Method in brief: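 Beef liver mitochondrial MAO-B, purified and cleared of heme protein by sucrose-gradient centrifugation; 0.02 unit enzyme in 50 mM sodium phosphate pH 7.2 with 0.2% (w/v) reduced Triton X-100. Inhibitor at 0–500 μM or 0–100 μM against benzylamine 0.17–3.3 mM. Oxidation followed at 250 nm as initial rates. Lineweaver–Burk plots; Ki taken from secondary replots of slope vs inhibitor concentration.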

[6] = biological target: T1, Amine oxidase [flavin-containing] B; assay: Rate of oxidation against monoamine oxidase B
Method in brief: (§4)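 Beef liver mitochondrial MAO-B, purified, 0.1 unit in 50 mM sodium phosphate pH 7.2 with 0.2% reduced Triton X-100. Substrate at 3 mM (3.0 mM). Initial rate of dihydropyridinium product formation read spectrophotometrically at its λmax (345 nm for MPDP⁺, 360 nm for the tricyclic products), in nmol min⁻¹ mL⁻¹. Controls held 10⁻⁶ M pargyline.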

[7] = biological target: T2, Dopamine receptor (Mus musculus) (UniProt P51436+Q8BLD9+Q61616+P61168+P30728); assay: Black mice were injected intraperitoneally with 100 uMol of test compound and Striatal levels of dopamine in mice measured after 24 hours; assay type: functional; method in brief: as §2
[8] = biological target: T1, Amine oxidase [flavin-containing] B; assay: Rate of oxidation against monoamine oxidase-B (MAO-B); method in brief: as §4
[9] = biological target: T2, Dopamine receptor (Mus musculus); assay: Black mice were injected intraperitoneally with 100 uMol of test compound and Striatal levels of dopamine in mice measured after 1 week; assay type: functional; method in brief: as §2
[10] = biological target: T2, Dopamine receptor (Mus musculus); assay: as §3; assay type: functional; method in brief: as §2
[11] = biological target: T2, Dopamine receptor (Mus musculus); assay: as §1; assay type: functional; method in brief: as §2

Compound	Dopamine level (Mus musculus [1])	Dopamine level (Mus musculus [2])	Dopamine level (Mus musculus [3])	Dopamine level (Mus musculus [4])	Ki [5]	Rate of oxidation [6]	Dopamine level [7]	Rate of oxidation [8]	Dopamine level [9]	Dopamine level [10]	Dopamine level [11]
CN1CCC2=C(Cc3ccccc32)C1	21.9 ng/mg	24.5 ng/mg	6.5 ng/mg	18.2 ng/mg	75 µM	0.21 nM min-1 ml-1					
CN1CCc2c([nH]c3ccccc23)C1					400 µM	0.1 nM min-1 ml-1					
CN1CCC2C(=Cc3ccccc32)C1 (centres undefined)	19.2 ng/mg	30.3 ng/mg	4.3 ng/mg	16.4 ng/mg	65 µM	0 nM min-1 ml-1					
CN1CC=C(c2ccccc2)CC1							6.5 ng/mg	25.87 nM min-1 ml-1	2.7 ng/mg	4.8 ng/mg	5 ng/mg
